These results are taken from ChEMBL document CHEMBL3259650, “Synthesis of symmetrically substituted 3,3-dibenzyl-4-hydroxy-3,4-dihydro-1H-quinolin-2-ones, as novel quinoline derivatives with antibacterial activity” (Eur J Med Chem, 2014).

Broadly, the MIC is the lowest concentration that inhibits growth of the organism.

One assay relates to Bacillus spizizenii. The experiment in a line: Antibacterial activity against Bacillus subtilis ATCC 6633 assessed as growth inhibition after 24 hrs by micro dilution method. The assay is classed as functional. The following applies: ATCC 6633, 24 h. In short, it runs like this: (§1)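 MIC determined by broth microdilution in casein soy broth (pH 7.3) at an inoculum of 10^5 CFU/mL, incubated 24 h at 37 C. Levofloxacin was the comparator and controls were run alongside. Samples were tested in quadruplicate.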

The subject of assay [1] is Staphylococcus aureus. The assay can be described thus: Antibacterial activity against Staphylococcus aureus ATCC 6538p assessed as growth inhibition after 24 hrs by micro dilution method. The assay is classed as functional. In short, it runs like this:
as §1

The test system of assay [2] is Shigella sonnei. The experiment in a line: Antibacterial activity against Shigella sonnei ATCC 15305 assessed as growth inhibition after 24 hrs by micro dilution method. The assay is classed as functional. To be noted: ATCC 15305, 24 h. In short, it runs like this: as §1
Another assay has as its system Pseudomonas aeruginosa. The assay can be described thus: Antibacterial activity against Pseudomonas aeruginosa ATCC […] assessed as growth inhibition after 24 hrs by micro dilution method. In kind it is functional. In short, it runs like this: as §1
Assay [3] has as its system Escherichia coli. The experiment in a line: Antibacterial activity against Escherichia coli ATCC 25922 assessed as growth inhibition after 24 hrs by micro dilution method. In kind it is functional. To be noted: ATCC 25922, 24 h. In short, it runs like this: as §1
Assay [4] has as its system Enterococcus sp. The experiment in a line: Antibacterial activity against Enterococcus sp. ATCC 6589 assessed as growth inhibition after 24 hrs by micro dilution method. In kind it is functional. The following applies: ATCC 6589, 24 h. In short, it runs like this: as §1
A further assay deals with Klebsiella aerogenes. The assay can be described thus: Antibacterial activity against Enterobacter aerogenes ATCC 13048 assessed as growth inhibition after 24 hrs by micro dilution method. The assay is classed as functional. The following applies: ATCC 13048, 24 h. In short, it runs like this:
as §1

Assay [5] concerns Salmonella typhimurium. The assay can be described thus: Antibacterial activity against Salmonella typhimurium ATCC 14028 assessed as growth inhibition after 24 hrs by micro dilution method. In kind it is functional, Salmonella enterica subsp. enterica serovar Typhimurium. The following applies: Salmonella enterica, ATCC 14028, 24 h. The method in brief: as §1
Assay [6] has as its system Burkholderia cepacia. The experiment in a line: Antibacterial activity against Burkholderia cepacia ATCC 17759 assessed as growth inhibition after 24 hrs by micro dilution method. The following applies: ATCC 17759, 24 h. The assay is classed as functional. In short, it runs like this: as §1
The subject of assay [7] is Morganella morganii. The experiment in a line: Antibacterial activity against Morganella morganii ATCC 8019 assessed as growth inhibition after 24 hrs by micro dilution method. The assay is classed as functional. To be noted: ATCC 8019, 24 h. The method in brief: as §1
The test system of assay [8] is Staphylococcus aureus. The experiment in a line: Antibacterial activity against Staphylococcus aureus ATCC 6538p. In kind it is functional. In short, it runs like this:
as §1

Assay [9] relates to Shigella sonnei. The assay can be described thus: Antibacterial activity against Shigella sonnei ATCC 15305. The assay is classed as functional.
Assay [10] deals with Escherichia coli. The assay can be described thus: Antibacterial activity against Escherichia coli ATCC 25922. The assay is classed as functional.
The test system of assay [11] is Enterococcus sp. The experiment in a line: Antibacterial activity against Enterococcus sp. ATCC 6589. In kind it is functional.
In assay [12] the test system is Salmonella typhimurium. The experiment in a line: Antibacterial activity against Salmonella typhimurium ATCC 14028. The assay is classed as functional, Salmonella enterica subsp. enterica serovar Typhimurium. The method in brief: as §1
For assay [13], the system named is Burkholderia cepacia. The experiment in a line: Antibacterial activity against Burkholderia cepacia ATCC 17759. In kind it is functional.
The subject of assay [14] is Morganella morganii. The experiment in a line: Antibacterial activity against Morganella morganii ATCC 8019. In kind it is functional.
Assay [15] relates to Enterococcus sp. The experiment in a line: Antibacterial activity against Enterococcus sp. ATCC 6589 assessed as growth inhibition by measuring turbidity of medium at 6.25 to 100 ug/mL measured over 10 hrs by microplate reader analysis. The assay is classed as functional, organism-based. The method in brief: (§2)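 Overnight casein soy broth cultures (37 C) were centrifuged, resuspended in fresh medium and adjusted to about 5 10^7 cells/mL (OD620 0.2). Cells were grown in microplate wells to mid-log phase, then twofold serial dilutions of the test agents in fresh medium were added. OD620 was read every 15 min at 23 C for 10 h, with 30 s shaking between reads. Runs were in quadruplicate.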

In assay [16] the test system is Enterococcus sp. The experiment in a line: Antibacterial activity against Enterococcus sp. ATCC 6589 assessed as growth inhibition by measuring turbidity of medium measured over 10 hrs by microplate reader analysis. The assay is classed as functional, organism-based. The method in brief:
as §2

The test system of assay [17] is Morganella morganii. The experiment in a line: Antibacterial activity against Morganella morganii ATCC 8019 assessed as growth inhibition by measuring turbidity of medium measured over 10 hrs by microplate reader analysis. The assay is classed as functional, organism-based. In short, it runs like this: as §2
Assay [18] concerns Enterococcus sp. The experiment in a line: Antibacterial activity against Enterococcus sp. ATCC 6589 assessed as growth inhibition by measuring turbidity of medium at 25 to 400 ug/mL measured over 10 hrs by microplate reader analysis. The assay is classed as functional, organism-based. In short, it runs like this:
as §2

The structures appear in SMILES notation. Values after ≈ are worked out from the molar mass of the structure shown. Active and inactive are the calls of the source. No cut-off for these calls is given here.

Consider `C[C@H]1COc2c(N3CCN(C)CC3)c(F)cc3c(=O)c(C(=O)O)cn1c23.C[C@H]1COc2c(N3CCN(C)CC3)c(F)cc3c(=O)c(C(=O)O)cn1c23.O` [LEVOFLOXACIN], for which the MIC was found to be 3.12 mg/L in the assay on Bacillus spizizenii; 3.12 mg/L in the assay on Staphylococcus aureus [1]; 3.12 mg/L in the assay with Shigella sonnei [2]; 3.12 mg/L with Pseudomonas aeruginosa; 3.12 mg/L in the assay on Escherichia coli [3]; 0.78 mg/L in the assay on Enterococcus sp. [4]. Further, the MIC in the assay on Klebsiella aerogenes, in the assay with Salmonella typhimurium [5], in the assay on Burkholderia cepacia [6] and in the assay with Morganella morganii [7] was 0.78 mg/L in each case. In addition, the MLC in the assay with Staphylococcus aureus [8] was found to be 3.12 mg/L; in the assay on Shigella sonnei [9], 3.12 mg/L; in the assay with Escherichia coli [10], 3.12 mg/L; with Enterococcus sp. [11] it was 0.78 mg/L; in the assay on Salmonella typhimurium [12] it was 0.78 mg/L; with Burkholderia cepacia [13], 0.78 mg/L. For the same compound, the MLC with Morganella morganii [14] is 0.78 mg/L. For the same compound, in the assay on Enterococcus sp. [15], the “growth inhibition (GI)” value was “Active”.

Consider `CCN1C(=O)C(Cc2ccc(Cl)cc2)(Cc2ccc(Cl)cc2)C(O)c2cc(Cl)ccc21` (configuration not stated), for which the MIC was 3.12 mg/L (≈ 6.57 µM) with Bacillus spizizenii; 6.25 mg/L (≈ 13.2 µM) in the assay with Staphylococcus aureus [1]; 50 mg/L (≈ 105 µM) in the assay on Shigella sonnei [2]; 50 mg/L (≈ 105 µM) with Pseudomonas aeruginosa; 50 mg/L (≈ 105 µM) in the assay with Escherichia coli [3]; 6.25 mg/L (≈ 13.2 µM) in the assay on Enterococcus sp. [4]. Also, the MIC stood at 50 mg/L (≈ 105 µM) in the assay on Klebsiella aerogenes, 50 mg/L (≈ 105 µM) in the assay with Salmonella typhimurium [5] and 6.25 mg/L (≈ 13.2 µM) in the assay with Morganella morganii [7]. The MLC is 50 mg/L (≈ 105 µM) in the assay with Staphylococcus aureus [8]; 100 mg/L (≈ 211 µM) with Shigella sonnei [9]; 100 mg/L (≈ 211 µM) in the assay on Escherichia coli [10]; 25 mg/L (≈ 52.7 µM) with Enterococcus sp. [11]; 100 mg/L (≈ 211 µM) with Salmonella typhimurium [12]; 12.5 mg/L (≈ 26.3 µM) with Burkholderia cepacia [13]. Further, the MLC with Morganella morganii [14] stood at 12.5 mg/L (≈ 26.3 µM). In addition, the “growth inhibition (GI)” value with Enterococcus sp. [16] and in the assay on Morganella morganii [17] was “Dose-dependent effect” each time.

As for `CC1(C)S[C@@H]2[C@H](NC(=O)[C@H](N)c3ccccc3)C(=O)N2[C@H]1C(=O)O`, the “growth inhibition (GI)” value with Enterococcus sp. [18] is “Active”.
